Published values pooled from the literature.
Target: Histone deacetylase 1 (HDAC1, Homo sapiens, UniProt Q13547)

test | endpoint | result | Structure (SMILES)
enzyme activity, inhibitor, fluorescence | IC50 | 715 nM | CCCON(Cc1ccc(C(=O)NO)cc1)C(=O)Nc1ccc(N(C)C)cc1
cell-free assay | Kd | > 30200 nM | O=C(CCCCCCC(=O)Nc1ccc([C@H]2O[C@@H](CSc3nc(-c4ccccc4)c(-c4ccccc4)o3)C[C@@H](c3ccc(CO)cc3)O2)cc1)NO
enzyme activity, inhibitor | IC50 | 100 nM | CC(C)C[C@H]1CC(=O)N[C@@H](C)C(=O)N[C@@H](CCCCCC(=O)O)C(=O)N[C@@H](Cc2c[nH]c3ccccc23)C(=O)N1
enzyme activity, inhibitor, fluorescence | IC50 | 742 nM | CCCON(Cc1ccc(C(=O)NO)cc1)C(=O)Nc1ccccc1
cell-free assay | Kd | 3.17 nM | C/C=C1\NC(=O)[C@H]2CSSCC/C=C/[C@H](CC(=O)N[C@H](C(C)C)C(=O)N2)OC(=O)[C@H](C(C)C)NC1=O
enzyme activity, inhibitor | IC50 | 774 nM | O=C(NO)c1ccc(NC(=O)C2(c3ccc(Cl)cc3)CCCC2)c(F)c1
enzyme activity, inhibitor | IC50 | 27900 nM | Cc1nc2ccccc2n1Cc1ccc(C(=O)NO)cn1
enzyme activity, inhibitor | IC50 | 222 nM | O=C(NO)c1ccc(NC(=O)C2(c3ccc(C(F)(F)F)c(F)c3)CCCC2)cc1
enzyme activity, inhibitor | IC50 | 68 nM | CCCC[C@H](NC(=O)C1CN(C)C1)c1ncc(-c2cc3ccccc3nc2OC)[nH]1
enzyme activity, inhibitor | IC50 | 73 nM | O=C(NO)c1ccc(NC(=O)C2(c3ccccc3)CCOCC2)c(F)c1
enzyme activity, inhibitor, fluorescence | IC50 | 280 nM | CCC[C@H](NC(=O)C1CN(C)C1)c1ncc(-c2cc3ccccc3nc2OC)[nH]1
enzyme activity, inhibitor | IC50 | > 300000 nM | C=CCC[C@@H]1NC(=O)[C@H]2CCCN2C(=O)[C@H](Cc2ccccc2)NC(=O)C(C)(C)NC1=O
